For 10 compounds, Activity results are on record in ChEMBL document CHEMBL1148222, “Chemical constituents of Glycosmis arborea: three new carbazole alkaloids and their biological activity” (J Nat Prod, 2004).

Holding throughout (format): cell-based
Series [1] deals with Raji. As to the kind of experiment: Cytotoxicity against human Raji cells at 32 […] after 48 hrs by trypan blue staining method. The method, boiled down: (§1)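 Raji cells grown to 10^6 cells/mL, then resuspended in RPMI 1640 with 10% FCS. Medium held 4 mM n-butyric acid, 32 pmol TPA (20 ng/mL in DMSO) and test compound in DMSO. Culture ran 48 h at 37 °C. Viable cells were counted by hemocytometer with Trypan Blue exclusion. At least 60% survival is required for a valid EBV-EA reading.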

Series [2] deals with Raji. In words: Inhibition of TPA-induced EBV-early antigen activation in human Raji cells at 0.32 […] after 48 hrs relative to control. On the set-up: scale not given: the % may be the effect or the level left. Particulars: human gammaherpesvirus 4. The method, boiled down: (§2)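 Raji cells at 10^6 cells/mL were resuspended in RPMI 1640 with 10% FCS. Induction used 4 mM n-butyric acid plus 32 pmol TPA (20 ng/mL), with test compound in DMSO at mol ratios of 10–1000 to TPA. Cells were held 48 h at 37 °C. EA-positive cells were counted blind, at least 500 cells per assay, and expressed as % of the TPA-only control (100%) ± SD.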

For series [3], the system named is Raji. In words: Cytotoxicity against human Raji cells at 3.2 […] after 48 hrs by trypan blue staining method. The method, boiled down: as §1
The subject of series [4] is Raji. In words: Inhibition of TPA-induced EBV-early antigen activation in human Raji cells at 32 […] after 48 hrs relative to control. Details: scale not given: the % may be the effect or the level left. The following applies: human gammaherpesvirus 4. The method, boiled down:
as §2

Series [5] deals with Raji. In words: Inhibition of TPA-induced EBV-early antigen activation in human Raji cells at 3.2 […] after 48 hrs relative to control. On the set-up: scale not given: the % may be the effect or the level left. Particulars: human gammaherpesvirus 4. The method, boiled down: as §2
Series [6] has as its system Raji. As to the kind of experiment: Inhibition of TPA-induced EBV-early antigen activation in human Raji cells at 16 […] after 48 hrs relative to control. On the set-up: scale not given: the % may be the effect or the level left. Particulars: human gammaherpesvirus 4. The method, boiled down: as §2
Series [7] has as its system Raji. As to the kind of experiment: Cytotoxicity against human Raji cells at 0.32 […] after 48 hrs by trypan blue staining method. The method, boiled down: as §1
For series [8], the system named is Raji. As to the kind of experiment: Cytotoxicity against human Raji cells at 16 […] after 48 hrs by trypan blue staining method. The method, boiled down: as §1

Bounds are passed on as bounds.

On to `COc1cccc2c(=O)c3ccoc3n(C)c12`, for which the Activity in the series with Raji [1] was 60%; with Raji [2] it was 100%; in the series with Raji [3] it was over 80%; in the series with Raji [4] it was 19.9%; with Raji [5], 79.5%; in the series on Raji [6] it was 40.5%. Moreover, the Activity in the series on Raji [7] and in the series on Raji [8] was over 80% each time.

Take `Cn1c(Cc2ccccc2)nc(=O)c2ccccc21` [ARBORINE]: the Activity in the series on Raji [1] was 60%; in the series with Raji [2], 100%; with Raji [3], over 80%; in the series on Raji [4] it was 12.7%; in the series on Raji [5] it was 75.6%; in the series with Raji [6], 40.4%. For the same compound, the Activity with Raji [7] and with Raji [8] was over 80% throughout.

Turning to `COc1cc2c(c(O)c1OC)c(=O)c1ccccc1n2C` [ARBORININE], the Activity with Raji [1] was 60%; with Raji [2], 95.6%; in the series with Raji [3], over 80%; in the series on Raji [4], 2.7%; in the series with Raji [5], 74.3%; with Raji [6] it was 39.6%. Further, the Activity with Raji [7] and in the series with Raji [8] was over 80% in each case.

Consider `CC1=C(/C=C/C(C)=C/C=C/C(C)=C/C=C/C=C(C)/C=C/C=C(C)/C=C/C2=C(C)CCCC2(C)C)C(C)(C)CCC1` [BETA CAROTENE], for which the Activity with Raji [1] was 60%; with Raji [2], 100%; in the series with Raji [3] it was over 80%; in the series on Raji [4], 9.1%; with Raji [7], over 80%; with Raji [8] it was over 80%.

As for `COc1c2ccoc2nc2c(OC)cccc12` [GAMMA-FAGARINE], the Activity with Raji [1] is 60%; in the series with Raji [2] it was 100%; in the series with Raji [3], over 80%; in the series with Raji [4], 15.4%; with Raji [5], 77.7%; in the series with Raji [6], 38.2%. Besides, the Activity with Raji [7] and in the series on Raji [8] was over 80% in each case.

As to `COc1ccc2[nH]c3cc(O)c(C)cc3c2c1CC=C(C)C` [GLYBOMINE B], the Activity in the series on Raji [1] was 60%; in the series on Raji [2], 96.4%; in the series on Raji [3], over 80%; with Raji [4], 15.3%; in the series with Raji [5], 68.7%; with Raji [6], 46.7%. In addition, the Activity in the series on Raji [7] and in the series with Raji [8] was over 80% throughout.

As for `CC(C)=CCc1c(O)ccc2[nH]c3cc(O)c(C)cc3c12` [GLYBOMINE C], the Activity was 60% in the series with Raji [1]; 94.6% with Raji [2]; over 80% in the series with Raji [3]; 13.4% in the series on Raji [4]; 68.9% with Raji [5]; 45.6% in the series with Raji [6]. Besides, the Activity in the series with Raji [7] and in the series on Raji [8] was over 80% throughout.

For `Cc1cc2c(cc1O)[nH]c1ccc3c(c12)C=CC(C)(C)O3` [GLYCOBORININE], the Activity in the series with Raji [1] is 60%; in the series with Raji [2] it was 100%; in the series with Raji [3], over 80%; with Raji [4] it was 17.4%; with Raji [5], 73.7%; in the series on Raji [6] it was 49.1%. The Activity in the series with Raji [7] and in the series with Raji [8] was over 80% in each case.

For `COc1ccc2[nH]c3cc(OC)c(C)cc3c2c1` [GLYCOZOLIDINE], the Activity in the series with Raji [1] is 60%; in the series with Raji [2] it was 100%; in the series with Raji [3] it was over 80%; in the series with Raji [4], 24.3%; in the series on Raji [5], 76%; with Raji [6] it was 51.3%. In addition, the Activity with Raji [7] and with Raji [8] was over 80% each time.

Take `Cn1c2ccccc2c(=O)c2ccoc21` [ISODICTAMNINE]: the Activity in the series with Raji [1] is 60%; in the series with Raji [2] it was 100%; in the series on Raji [3], over 80%; in the series on Raji [4], 18.4%; in the series on Raji [5], 72.2%; in the series with Raji [6], 40.3%. Besides, the Activity in the series on Raji [7] and in the series on Raji [8] was over 80% in each case.
